pIC50: −log10 of the molar value. Activity calls are given as the source filed them. The rule behind the calls is not given here.
Tests used:
CCRF-CEM [1] = experiment: Induction of apoptosis in human CCRF-CEM cells assessed as apoptotic cells at 5 times IC50 after 24 hrs by propidium iodide staining-based flow cytometry; type: functional
Summary of the method: (§1)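 Cells were then fixed in 70% ethanol, washed in hypotonic citrate buffer, treated with RNase (50 µg/mL) and stained with propidium iodide. Flow cytometry used a 488 nm laser. Apoptosis was scored as the percentage of particles with propidium content below G0/G1.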

CCRF-CEM [2] = experiment: Cell cycle arrest in human CCRF-CEM cells assessed as accumulation at G2/M phase at IC50 after 24 hrs by propidium iodide staining-based flow cytometry; type: functional; summary of the method: as §1
[3] = Cytostatic activity against human CEM-DNR cells after 72 hrs by MTT assay; type: functional, cell-based
Summary of the method: (§2)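 Cells were seeded at 25,000–30,000 per well and pre-incubated for 24 h at 37°C in 5% CO2. Four-fold compound dilutions were added in duplicate and incubated for 72 h. MTT was added for 1–4 h, and formazan was dissolved in 10% aq SDS (pH 5.5) overnight at 37°C. OD was read at 540 nm. IC50 came from dose-response curves, mean ± SD of eight independent experiments.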

CCRF-CEM [4] = experiment: Induction of apoptosis in human CCRF-CEM cells assessed as inhibition of DNA synthesis at IC50 after 24 hrs by propidium iodide/BrdU staining by flow cytometry; type: functional; design: scale not given: the % may be the effect or the level left
BJ [5] = experiment: Cytostatic activity against human BJ cells after 72 hrs by MTT assay; type: ADME, cell-based; summary of the method: as §2
CCRF-CEM [6] = experiment: Induction of apoptosis in human CCRF-CEM cells assessed as mitotic cells at 5 times IC50 after 24 hrs by pH3Ser10+ labeling-based flow cytometry; type: functional
Staphylococcus aureus [7] = experiment: Antimicrobial activity against Staphylococcus aureus CCM 3953 up to 200 uM after 24 to 48 hrs by broth microdilution method; type: functional, organism-based
Nucleic Acid [8] = experiment: Binding affinity to DNA (unknown origin) assessed as DNA intercalation by UV-visible spectrophotometry; type: nucleic-acid assay
CCRF-CEM [9] = experiment: Cytostatic activity against human CCRF-CEM cells after 72 hrs by MTT assay; type: functional, cell-based; summary of the method: as §2
[10] = Metal chelating activity of the compound assessed as formation of Ni2+ complex by UV-vis spectrometry; type: physicochemical
BJ [11] = experiment: Selectivity index, ratio of IC50 for human BJ cells to IC50 for human K562-TAX cells; type: functional
Pseudomonas aeruginosa = experiment: Antimicrobial activity against Pseudomonas aeruginosa CCM 395 up to 200 uM after 24 to 48 hrs by broth microdilution method; type: functional, organism-based
A549 [12] = experiment: Selectivity index, ratio of IC50 for human BJ cells to IC50 for human A549 cells; type: functional
[13] = Cytostatic activity against human p53-/- HCT116 cells after 72 hrs by MTT assay; type: functional, cell-based; details: HCT-116, 72 h; summary of the method: as §2
BJ [14] = experiment: Selectivity index, ratio of IC50 for human BJ cells to IC50 for human p53-/- HCT116 cells; type: functional
Escherichia coli [15] = experiment: Antimicrobial activity against multidrug-resistant Escherichia coli C/16702 up to 200 uM after 24 to 48 hrs by broth microdilution method; type: functional, organism-based
Nucleic Acid [16] = experiment: Binding affinity to DNA (unknown origin) assessed as DNA intercalation by UV-visible spectrophotometry in presence of Cu2+; type: nucleic-acid assay
CCRF-CEM [17] = experiment: Induction of apoptosis in human CCRF-CEM cells assessed as mitotic cells at IC50 after 24 hrs by pH3Ser10+ labeling-based flow cytometry; type: functional
[18] = Cytostatic activity against human K562-TAX cells after 72 hrs by MTT assay; type: functional, cell-based; summary of the method: as §2
BJ [19] = experiment: Selectivity index, ratio of IC50 for human BJ cells to IC50 for human K562 cells; type: functional
BJ [20] = experiment: Selectivity index, ratio of IC50 for human BJ cells to IC50 for human CCRF-CEM cells; type: functional; details: pooled result: one value given for 2 cell lines, strains, targets or settings
Candida tropicalis = experiment: Antifungal activity against Candida tropicalis up to 200 uM after 24 to 48 hrs by broth microdilution method; type: functional, organism-based
[21] = Metal chelating activity of the compound assessed as formation of Cr3+ complex by UV-vis spectrometry; type: physicochemical
K562 = experiment: Selectivity index, ratio of IC50 for human MRC5 cells to IC50 for human K562 cells; type: functional
HCT-116 [22] = experiment: Selectivity index, ratio of IC50 for human MRC5 cells to IC50 for human HCT116 cells; type: functional
Nucleic Acid [23] = experiment: Binding affinity to DNA (unknown origin) assessed as DNA intercalation by UV-visible spectrophotometry in presence of Ni2+; type: nucleic-acid assay
CCRF-CEM [24] = experiment: Cell cycle arrest in human CCRF-CEM cells assessed as accumulation at S phase at IC50 after 24 hrs by propidium iodide staining-based flow cytometry; type: functional; summary of the method: as §1
MRC5 [25] = experiment: Selectivity index, ratio of IC50 for human MRC5 cells to IC50 for human K562-TAX cells; type: functional
[26] = Metal chelating activity of the compound assessed as formation of Mg2+ complex by UV-vis spectrometry; type: physicochemical
A549 [27] = experiment: Cytostatic activity against human A549 cells after 72 hrs by MTT assay; type: functional, cell-based; details: A549, 72 h; summary of the method: as §2
CCRF-CEM [28] = experiment: Induction of apoptosis in human CCRF-CEM cells assessed as inhibition of RNA synthesis at 5 times IC50 after 24 hrs by propidium iodide/BrU staining by flow cytometry; type: functional; design: scale not given: the % may be the effect or the level left
Nucleic Acid [29] = experiment: Binding affinity to DNA (unknown origin) assessed as DNA intercalation by UV-visible spectrophotometry in presence of Co2+; type: nucleic-acid assay
CCRF-CEM [30] = experiment: Induction of apoptosis in human CCRF-CEM cells assessed as inhibition of DNA synthesis at 5 times IC50 after 24 hrs by propidium iodide/BrdU staining by flow cytometry; type: functional; design: scale not given: the % may be the effect or the level left
CCRF-CEM [31] = experiment: Induction of apoptosis in human CCRF-CEM cells assessed as inhibition of RNA synthesis at IC50 after 24 hrs by propidium iodide/BrU staining by flow cytometry; type: functional; design: scale not given: the % may be the effect or the level left
MRC5 [32] = experiment: Cytostatic activity against human MRC5 cells after 72 hrs by MTT assay; type: ADME, cell-based; details: MRC5, 72 h; summary of the method: as §2
Staphylococcus aureus [33] = experiment: Antimicrobial activity against methicillin-resistant Staphylococcus aureus MRSA 4591 up to 200 uM after 24 to 48 hrs by broth microdilution method; type: functional, organism-based
BJ [34] = experiment: Selectivity index, ratio of IC50 for human BJ cells to IC50 for human CEM-DNR cells; type: functional
CCRF-CEM [35] = experiment: Cell cycle arrest in human CCRF-CEM cells assessed as accumulation at G2/M phase at 5 times IC50 after 24 hrs by propidium iodide staining-based flow cytometry; type: functional; summary of the method: as §1
Enterococcus faecalis = experiment: Antimicrobial activity against Enterococcus faecalis CCM 4224 up to 200 uM after 24 to 48 hrs by broth microdilution method; type: functional, organism-based
CEM-DNR = experiment: Selectivity index, ratio of IC50 for human MRC5 cells to IC50 for human CEM-DNR cells; type: functional
HCT-116 [36] = experiment: Selectivity index, ratio of IC50 for human MRC5 cells to IC50 for human p53-/- HCT116 cells; type: functional
Candida parapsilosis = experiment: Antifungal activity against Candida parapsilosis up to 200 uM after 24 to 48 hrs by broth microdilution method; type: functional, organism-based
Escherichia coli [37] = experiment: Antimicrobial activity against Escherichia coli CCM 3954 up to 200 uM after 24 to 48 hrs by broth microdilution method; type: functional, organism-based

O=C(NN=C(c1ccccn1)c1ccccn1)c1ccc2c3c(ccc2c1)N1Cc2c(ccc4cc(C(=O)NN=C(c5ccccn5)c5ccccn5)ccc24)N(C3)C1
Activity (CCRF-CEM [1]): 24.51%
Activity (CCRF-CEM [2]): 10.49%
pIC50 [3]: 5.68
Activity (CCRF-CEM [4]): 57.31%
pIC50 (BJ [5]): 5.68
Activity (CCRF-CEM [6]): 1.72%
Activity (Staphylococcus aureus [7]): inactive
Activity (Nucleic Acid [8]): inactive
pIC50 (CCRF-CEM [9]): 6.04
Activity [10]: Active
Ratio IC50 (BJ [11]): 2.8
Activity (Pseudomonas aeruginosa): inactive
Ratio IC50 (A549 [12]): 0.8
pIC50 [13]: 6.11
Ratio IC50 (BJ [14]): 2
Activity (Escherichia coli [15]): inactive
Activity (Nucleic Acid [16]): Active
Activity (CCRF-CEM [17]): 0.53%
pIC50 [18]: 6.25
Ratio IC50 (BJ [19]): 2.4
Ratio IC50 (BJ [20]): 1.7
Activity (Candida tropicalis): inactive
Activity [21]: Not Active
Ratio IC50 (K562): 2.4
Ratio IC50 (HCT-116 [22]): 3.4
Activity (Nucleic Acid [23]): Active
Activity (CCRF-CEM [24]): 61.24%
Ratio IC50 (MRC5 [25]): 2.8
Activity [26]: Not Active
pIC50 (A549 [27]): 5.69
Activity (CCRF-CEM [28]): 55.9%
Activity (Nucleic Acid [29]): Active
Activity (CCRF-CEM [30]): 55.69%
Activity (CCRF-CEM [31]): 60.37%
pIC50 (MRC5 [32]): 5.99
Activity (Staphylococcus aureus [33]): inactive
Ratio IC50 (BJ [34]): 0.7
Activity (CCRF-CEM [35]): 28.23%
Activity (Enterococcus faecalis): inactive
Ratio IC50 (CEM-DNR): 0.7
Ratio IC50 (HCT-116 [36]): 2
Activity (Candida parapsilosis): inactive
Activity (Escherichia coli [37]): inactive

COc1ccc(O)c(/C=N/NC(=O)c2ccc3c4c(ccc3c2)N2Cc3c(ccc5cc(C(=O)N/N=C/c6cc(OC)ccc6O)ccc35)N(C4)C2)c1
Activity (CCRF-CEM [1]): 21.74%
Activity (CCRF-CEM [2]): 15.97%
pIC50 [3]: 5.67
Activity (CCRF-CEM [4]): 50.98%
pIC50 (BJ [5]): 4.24
Activity (CCRF-CEM [6]): 0.67%
Activity (Staphylococcus aureus [7]): inactive
Activity (Nucleic Acid [8]): inactive
pIC50 (CCRF-CEM [9]): 6.74
Activity [10]: Active
Ratio IC50 (BJ [11]): 137.7
Activity (Pseudomonas aeruginosa): inactive
Ratio IC50 (A549 [12]): 123.2
pIC50 [13]: 7.22
Ratio IC50 (BJ [14]): 495
Activity (Escherichia coli [15]): inactive
Activity (Nucleic Acid [16]): Active
Activity (CCRF-CEM [17]): 0.99%
pIC50 [18]: 6.68
Ratio IC50 (BJ [19]): 357.2
Ratio IC50 (BJ [20]): 162.3
Activity (Candida tropicalis): inactive
Activity [21]: Not Active
Ratio IC50 (K562): 357.2
Ratio IC50 (HCT-116 [22]): 622.3
Activity (Nucleic Acid [23]): Active
Activity (CCRF-CEM [24]): 54.03%
Ratio IC50 (MRC5 [25]): 137.7
Activity [26]: Not Active
pIC50 (A549 [27]): 6.64
Activity (CCRF-CEM [28]): 56.37%
Activity (Nucleic Acid [29]): Active
Activity (CCRF-CEM [30]): 31.78%
Activity (CCRF-CEM [31]): 63.95%
pIC50 (MRC5 [32]): 6.96
Activity (Staphylococcus aureus [33]): inactive
Ratio IC50 (BJ [34]): 13.3
Activity (CCRF-CEM [35]): 12.4%
Activity (Enterococcus faecalis): inactive
Ratio IC50 (CEM-DNR): 13.3
Ratio IC50 (HCT-116 [36]): 495
Activity (Candida parapsilosis): inactive
Activity (Escherichia coli [37]): inactive
